The text below walks through data of ChEMBL document CHEMBL1671655, “Anidulafungin is fungicidal and exerts a variety of postantifungal effects against Candida albicans, C. glabrata, C. parapsilosis, and C. krusei isolates” (2009).

Assay [1] deals with Candida parapsilosis. Nature of the assay: Fungicidal activity against Candida parapsilosis isolate A assessed as log reduction in bacterial count at MIC after 48 hrs by time-kill analysis. In kind it is functional. The note with it: Lodderomyces parapsilosis. The essentials:
(§1)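 Isolates subcultured twice on SDA, then suspended to 0.5 McFarland and diluted into RPMI 1640 (MOPS, pH 7.0) with or without anidulafungin, giving about 1 x 10^5 to 5 x 10^5 CFU/ml. Tubes were shaken at 35°C. Samples were taken at 0, 2, 4, 8, 12, 24 and 48 h, serially diluted 10-fold, plated on SDA, and CFU counted after 48 h at 35°C. Each isolate was run twice; mean values.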

For assay [2], the system named is Candida parapsilosis. Nature of the assay: Fungicidal activity against Candida parapsilosis isolate S assessed as log reduction in bacterial count at 4 times MIC after 48 hrs by time-kill analysis. In kind it is functional. The note with it: Lodderomyces parapsilosis. An outline of the steps: as §1
Assay [3] relates to Candida albicans. Nature of the assay: Fungicidal activity against Candida albicans isolate S assessed as log reduction in bacterial count at 16 times MIC after drug exposure for 1 hr followed by washout measured after 48 hrs in the absence of drug by PAFE study. In kind it is functional. An outline of the steps:
(§2)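 Starting inoculum ~1 x 10^5 to 5 x 10^5 CFU/ml in MOPS-buffered RPMI 1640 (pH 7.0) with drug at multiples of the CLSI M27-A3 MIC. After 1 h at 35°C, cells washed and centrifuged three times at 1,400 x g for 10 min, then resuspended in warm drug-free RPMI. Shaken at 35°C and plated on SDA at 0–48 h; CFU counted after 48 h. Run twice per isolate; means.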

Assay [4] relates to Candida albicans. Nature of the assay: Fungicidal activity against Candida albicans isolate 1 assessed as log reduction in bacterial count at 4 times MIC after drug exposure for 1 hr followed by washout measured after 48 hrs in the absence of drug by PAFE study. It is filed as functional. An outline of the steps: as §2
Assay [5] relates to Candida albicans. Nature of the assay: Fungicidal activity against Candida albicans isolate 2 assessed as log reduction in bacterial count at 16 times MIC after drug exposure for 1 hr followed by washout measured after 48 hrs in the absence of drug by PAFE study. In kind it is functional. An outline of the steps:
as §2

The test system of assay [6] is Candida albicans. Nature of the assay: Fungicidal activity against Candida albicans isolate 2 assessed as log reduction in bacterial count at MIC after drug exposure for 1 hr followed by washout measured after 48 hrs in the absence of drug by PAFE study. It is filed as functional. An outline of the steps: as §2
Assay [7] concerns Candida parapsilosis. Nature of the assay: Fungicidal activity against Candida parapsilosis isolate A assessed as log reduction in bacterial count at MIC after drug exposure for 1 hr followed by washout measured after 48 hrs in the absence of drug by PAFE study. It is filed as functional. The conditions noted are these: Lodderomyces parapsilosis. The essentials: (§3)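 Inoculum about 1 x 10^5 to 5 x 10^5 CFU/ml in RPMI 1640 (MOPS, pH 7.0) with drug, shaken at 35°C for 1 h. Cells were then washed and centrifuged at 1,400 x g for 10 min (3 cycles) and resuspended in warm drug-free RPMI. Samples plated on SDA at 0, 2, 4, 8, 12, 24 and 48 h; CFU counted after 48 h at 35°C. Run twice per isolate; means.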

Assay [8] has as its system Candida parapsilosis. Nature of the assay: Fungicidal activity against Candida parapsilosis isolate 1 assessed as log reduction in bacterial count at 16 times MIC after drug exposure for 1 hr followed by washout measured after 48 hrs in the absence of drug by PAFE study. It is filed as functional. The note with it: Lodderomyces parapsilosis. The essentials:
as §2

Assay [9] deals with Candida parapsilosis. Nature of the assay: Fungicidal activity against Candida parapsilosis isolate S assessed as log reduction in bacterial count at 16 times MIC after drug exposure for 1 hr followed by washout measured after 48 hrs in the absence of drug by PAFE study. The note with it: Lodderomyces parapsilosis. In kind it is functional. The essentials:
as §3

Assay [10] has as its system Nakaseomyces glabratus. Nature of the assay: Fungicidal activity against Candida glabrata isolate 1 assessed as log reduction in bacterial count at 16 times MIC after drug exposure for 1 hr followed by washout measured after 48 hrs in the absence of drug by PAFE study. It is filed as functional. An outline of the steps: as §2
Assay [11] deals with Candida tropicalis. Nature of the assay: Antifungal activity against Candida tropicalis by NCCLS M27A broth microdilution method. In kind it is functional. (In general: Broth dilution looks for growth in wells or tubes with falling amounts of substance.)
The test system of assay [12] is Candida parapsilosis. Nature of the assay: Antifungal activity against Candida parapsilosis isolate A assessed as time period for bacterial growth inhibition at 16 times MIC after 1 hr drug exposure. In kind it is functional. The essentials:
(§4)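 Inoculum of about 1 x 10^5 to 5 x 10^5 CFU/ml in MOPS-buffered RPMI (pH 7.0), shaken at 35°C and exposed to drug for 1 h. Cells then washed and centrifuged three times and resuspended in drug-free warm RPMI. Samples plated on SDA at 0, 2, 4, 8, 12, 24 and 48 h, with CFU counted after 48 h at 35°C. Run twice per isolate; values are means.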

Assay [13] has as its system Nakaseomyces glabratus. Nature of the assay: Antifungal activity against Candida glabrata isolate 3 assessed as time period for bacterial growth inhibition at 16 times MIC after 1 hr drug exposure. It is filed as functional. The essentials: as §4
Assay [14] deals with Candida albicans. Nature of the assay: Increase in susceptibility to SDS in Candida albicans isolate 1 assessed as cell wall damage at 4 times MIC after 1 hr relative to control. In kind it is functional, organism-based. The essentials:
(§5)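 Cells recovered 8 h after a 1-h drug exposure were grown in YPD with 1% glucose to exponential phase and adjusted to OD599 0.1. Undiluted culture and 10-fold serial dilutions were spotted onto YPD plates containing SDS (0.01 to 0.04%), then incubated 72 h at 30°C. Growth compared with unexposed control cells; triplicate.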

Assay [15] relates to Candida albicans. Nature of the assay: Increase in susceptibility to SDS in Candida albicans ATCC 90028 assessed as cell wall damage at 4 times MIC after 1 hr relative to control. In kind it is functional, organism-based. The essentials:
as §5

For assay [16], the system named is Candida parapsilosis. Nature of the assay: Increase in susceptibility to SDS in Candida parapsilosis isolate A assessed as cell wall damage at 4 times MIC after 1 hr relative to control. It is filed as functional, organism-based. An outline of the steps:
as §5

The subject of assay [17] is Pichia kudriavzevii. Nature of the assay: Increase in susceptibility to calcofluor white in Candida krusei isolate ATCC 6258 assessed as cell wall damage at MIC after 1 hr relative to control. In kind it is functional, organism-based. An outline of the steps:
(§6)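 Candida given a 1-h anidulafungin pulse in MOPS-buffered RPMI 1640 (pH 7.0) at 35°C, washed three times by centrifugation, and regrown drug-free. Cells collected 8 h later, grown in YPD with 1% glucose to exponential phase, and set to OD599 0.1. Undiluted culture and 10-fold dilutions (4 µl) spotted on YPD plates with calcofluor white, then 30°C for 72 h. Triplicate; compared with no-drug cells.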

Assay [18] has as its system Candida albicans. Nature of the assay: Increase in susceptibility to calcofluor white in Candida albicans ATCC 90028 assessed as cell wall damage at 4 times MIC after 1 hr relative to control. It is filed as functional, organism-based. The essentials: (§7)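 Cells recovered 8 h after a 1-h drug exposure were grown to exponential phase in YPD with 1% glucose and adjusted to OD599 0.1. Undiluted and 10-fold serially diluted cultures were spotted onto YPD plates containing calcofluor white, then incubated at 30°C for 72 h. Growth compared with no-drug control cells; triplicate.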

Assay [19] deals with Nakaseomyces glabratus. Nature of the assay: Increase in susceptibility to calcofluor white in Candida glabrata isolate 3 assessed as cell wall damage at 4 times MIC after 1 hr relative to control. It is filed as functional, organism-based. The essentials: as §7
Assay [20] concerns Candida parapsilosis. Nature of the assay: Increase in susceptibility to calcofluor white in Candida parapsilosis isolate A assessed as cell wall damage at 16 times MIC after 1 hr relative to control. It is filed as functional, organism-based. An outline of the steps: as §6
For assay [21], the system named is Pichia kudriavzevii. Nature of the assay: Antifungal activity against Candida krusei isolate 1 assessed as cell wall damage at 4 times MIC by Transmission electron microscopy. In kind it is functional, organism-based. An outline of the steps:
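Cells recovered 8 h after a 1-h drug exposure were grown on SDA for 24 h at 35°C. Colonies fixed at 4°C in 0.1 M cacodylate (pH 7.2) with 2% glutaraldehyde and 2% paraformaldehyde, ethanol-dehydrated and embedded in Lowicryl K4M. Thin sections examined by transmission EM.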

Assay [22] has as its system Candida parapsilosis. Nature of the assay: Antifungal activity against Candida parapsilosis isolate A coincubated with mouse J774 macrophages assessed as macrophage induced bacterial cell killing at 4 times MIC (reference value: 19 +/- 9 %). In kind it is functional.

Values after ≈ are worked out from the molar mass of the structure shown. Active and inactive are the calls of the source. The rule behind the calls is not given here. Starred links: 1 amine or outer side, 2 acyl side, 3 side chain; linkers in the order of their positions; H or OH if unused. Positions of bridges follow the written chain, without caps; N, C: chain ends. Non-standard residues stand in square brackets, D forms with d. Residues, ends and D or L forms follow the SMILES beside them. *: point of attachment. pTerphenylCO(4''-OnC5H11) = CCCCCOc1ccc(-c2ccc(-c3ccc(C(=O)*)cc3)cc2)cc1; Orn(4R-OH,5R-OH) = O=C([C@H](C[C@@H](O)[C@@H](O)N[*:3])N[*:1])[*:2]; hTyr(3S-OH,4S-OH) = N[C@H](C(=O)O)[C@H](O)[C@@H](O)c1ccc(O)cc1; Pro(3S-OH,4S-Me) = C[C@H]1CN[C@H](C(=O)O)[C@H]1O; Hyp = O=C(O)[C@@H]1C[C@@H](O)CN1

For the compound `CCCCCOc1ccc(-c2ccc(-c3ccc(C(=O)N[C@H]4C[C@@H](O)[C@@H](O)NC(=O)[C@@H]5[C@@H](O)[C@@H](C)CN5C(=O)[C@H]([C@@H](C)O)NC(=O)[C@H]([C@H](O)[C@@H](O)c5ccc(O)cc5)NC(=O)[C@@H]5C[C@@H](O)CN5C(=O)[C@H]([C@@H](C)O)NC4=O)cc3)cc2)cc1` [ANIDULAFUNGIN] ({pTerphenylCO(4''-OnC5H11)}-[Orn(4R-OH,5R-OH)]T[Hyp][hTyr(3S-OH,4S-OH)]T[Pro(3S-OH,4S-Me)]; lactam 1-C), the log reduction in [1] is 1.76 log CFU/ml; in [2] it was 2.77 log CFU/ml; in [3], 2.52 log CFU/ml; in [4] it was 1.18; in [5], 1.55; in assay [6] it was 0.86. In addition, the log reduction turned out to be 1.41 in assay [7], 3.17 in [8], 3.05 in assay [9] and 3.36 in assay [10]. The MIC90 – broadly, an inhibitory concentration at the 90% level, which refers to growth in some studies and to a panel of isolates in others – in assay [11] was 0.06 µg/mL (≈ 0.0526 µM). Moreover, the Time in assay [12] and in assay [13] was 8 h each time. The outcome in assay [14], in assay [15], in assay [16], in [17], in assay [18] and in [19] was Active. Besides, the result in assay [20] and in assay [21] was Active. Also, the “inhibition (INH)” value in assay [22] is 42%.
